BindingDB's records for doi:10.1016/j.bmcl.2005.10.070 (Pharmacopeia, 2005)
Where “and” joins values, the source holds several entries; their conditions need not be identical. Equal values may be shown once.

Target: Protein farnesyltransferase subunit beta/geranylgeranyltransferase type-1 subunit alpha (Mus musculus, UniProt Q61239+Q8K2I1)
Assay: Anchorage-independent growth of transformed NIH3T3 cells in soft agar
Summary of the method: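 Transformed NIH-3T3 cells grown in soft agar; colonies photographed by video camera and counted; IC50 calculated from colony counts.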

Structure (SMILES): O=C(NCCCn1ccnc1)C1CN(C2c3ccc(Cl)cc3CCc3cc(Br)cnc32)CCN1C(=O)NC1CCCCC1 (stereo unspecified) [4-(3-bromo-8-chloro-6,11-dihydro-5H-benzo[5,6]cyclohepta[1,2-b]pyridin-11-yl)-piperazine-1,2-dicarboxylicacid 1-cyclohexylamide 2-[(3-imidazol-1-yl-propyl)-amide]]
- IC50: 5 nM and 5.2 nM
